ChEMBL document CHEMBL5705886, “GSK1070916, a potent Aurora B/C kinase inhibitor with broad antitumor activity in tissue culture cells and human tumor xenograft models” (Mol Cancer Ther, 2009)
The source made the active and inactive calls. The calls are words filed in the database; no cut-off is given here.

Key:
[1] = system: NCI-H358; assay: Antiproliferative activity against human NCI-H358 cells assessed as inhibition of cell viability measured for 6 to 7 days by cell titer glo assay; format: functional, cell-based
Method in brief: (§1)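 Cells seeded in recommended growth medium, incubated overnight at 37°C in 5% CO2, then exposed to serial dilutions of inhibitor for 6–7 d. A parallel plate was read with CellTiter-Glo at compound addition as a T=0 value. The luminescent viability readout had no-cell background subtracted and was expressed as % of DMSO control.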

[2] = system: SK-MEL-5; assay: Antiproliferative activity against human SK-MEL-5 cells assessed as inhibition of cell viability measured for 6 to 7 days by cell titer glo assay; format: functional, cell-based
Method in brief: (§2)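 Cells seeded in recommended growth medium, held overnight at 37°C in 5% CO2, then exposed to serial dilutions of inhibitor for 6–7 d. A time-zero plate was read with CellTiter-Glo at dosing. Luminescent viability read at the end. No-cell wells subtracted as background, data expressed as percent of DMSO control.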

[3] = system: SK-MEL-28; assay: Antiproliferative activity against human SK-MEL-28 cells assessed as inhibition of cell viability measured for 6 to 7 days by cell titer glo assay; format: functional, cell-based; method in brief: as §2
[4] = system: JM1; assay: Antiproliferative activity against human JM1 cells assessed as inhibition of cell viability measured for 6 to 7 days by cell titer glo assay; format: functional, cell-based; method in brief: as §1
[5] = Antiproliferative activity against human RKOE6 cells assessed as inhibition of cell viability measured for 6 to 7 days by cell titer glo assay; format: functional, cell-based; method in brief: as §2
[6] = system: HL-60; assay: Antitumor activity in human HL-60 cells xenografted in SCID mouse assessed as median survival time at 12.5 mg/kg, ip administered once daily for 5 consecutive days with 2 days off scheduled for 2 cycles measured upto 120 days; format: functional; conditions: time <= 120 day
[7] = Antiproliferative activity against human DND41 cells assessed as inhibition of cell viability measured for 6 to 7 days by cell titer glo assay; format: functional, cell-based
Method in brief: (§3)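 Tumor lines plated in recommended growth media, overnight at 37°C, 5% CO2, then given serial dilutions; a T=0 plate read with CellTiter-Glo at dosing. After 6–7 d of exposure, viability read by CellTiter-Glo luminescence. No-cell wells subtracted, data expressed as % of DMSO control.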

[8] = Toxicity in SCID nude mouse xenografted with human A549 cells assessed as drug tolerance at 25 to 100 mg/kg, ip administered once daily for 5 consecutive days with 2 days off scheduled for 3 cycles measured upto 60 days; format: organism-based; conditions: in vivo, 1440 h, dose 25-100 mg/kg, time 60 day
[9] = system: NALM-6; assay: Antiproliferative activity against human NALM-6 cells assessed as inhibition of cell viability measured for 6 to 7 days by cell titer glo assay; format: functional, cell-based; method in brief: as §1
[10] = system: MV4-11; assay: Antiproliferative activity against human MV4-11 cells assessed as inhibition of cell viability measured for 6 to 7 days by cell titer glo assay; format: functional, cell-based; method in brief: as §1
[11] = Antiproliferative activity against human Kasumi-2 cells assessed as inhibition of cell viability measured for 6 to 7 days by cell titer glo assay; format: functional, cell-based; method in brief: as §1
[12] = system: ASPC1; assay: Antiproliferative activity against human ASPC1 cells assessed as inhibition of cell viability measured for 6 to 7 days by cell titer glo assay; format: functional, cell-based; method in brief: as §3
[13] = system: LoVo; assay: Antiproliferative activity against human LoVo cells assessed as inhibition of cell viability measured for 6 to 7 days by cell titer glo assay; format: functional, cell-based; method in brief: as §1
[14] = Antiproliferative activity against human Karpas-231 cells assessed as inhibition of cell viability measured for 6 to 7 days by cell titer glo assay; format: functional, cell-based; method in brief: as §1
[15] = Toxicity in SCID nude mouse xenografted with human NCI-H460 cells assessed as body weight loss at 25 to 100 mg/kg, ip administered once daily for 5 consecutive days with 2 days off scheduled for 3 cycles measured upto 60 days relative to control; format: organism-based; conditions: in vivo, 1440 h, dose 25-100 mg/kg, time < 60 day
[16] = system: NU-DUL-1; assay: Antiproliferative activity against human NU-DUL-1 cells assessed as inhibition of cell viability measured for 6 to 7 days by cell titer glo assay; format: functional, cell-based; method in brief: as §2
[17] = system: Toledo; assay: Antiproliferative activity against human Toledo cells assessed as inhibition of cell viability measured for 6 to 7 days by cell titer glo assay; format: functional, cell-based; method in brief: as §2
[18] = Antiproliferative activity against human ALL-SIL cells assessed as inhibition of cell viability measured for 6 to 7 days by cell titer glo assay; format: functional, cell-based; method in brief: as §3
[19] = system: GDM-1; assay: Antiproliferative activity against human GDM-1 cells assessed as inhibition of cell viability measured for 6 to 7 days by cell titer glo assay; format: functional, cell-based; method in brief: as §3
[20] = system: OCI-LY19; assay: Antiproliferative activity against human OCILY19 cells assessed as inhibition of cell viability measured for 6 to 7 days by cell titer glo assay; format: functional, cell-based; method in brief: as §2
[21] = Antiproliferative activity against human MEC-1 cells assessed as inhibition of cell viability measured for 6 to 7 days by cell titer glo assay; format: functional, cell-based; conditions: MEC1; method in brief: as §1
[22] = Antiproliferative activity against human MJ cells assessed as inhibition of cell viability measured for 6 to 7 days by cell titer glo assay; format: functional, cell-based; method in brief: as §1
[23] = system: OCI-AML-3; assay: Antiproliferative activity against human OCI-AML-3 cells assessed as inhibition of cell viability measured for 6 to 7 days by cell titer glo assay; format: functional, cell-based; method in brief: as §2
[24] = system: PC-3; assay: Antiproliferative activity against human PC-3 cells assessed as inhibition of cell viability measured for 6 to 7 days by cell titer glo assay; format: functional, cell-based; method in brief: as §2
[25] = system: COLO 320DM; assay: Antiproliferative activity against human COLO 320DM cells assessed as inhibition of cell viability measured for 6 to 7 days by cell titer glo assay; format: functional, cell-based; method in brief: as §3
[26] = system: SW-620; assay: Antitumor activity in human SW620 cells xenografted in SCID mouse assessed as reduction in tumor growth at 25 to 100 mg/kg, ip administered once daily for 5 consecutive days with 2 days off scheduled for 3 cycles measured upto 60 days; format: functional, organism-based; conditions: dose 25-100 mg/kg, time 60.0 day
[27] = system: SW 954; assay: Antiproliferative activity against human SW 954 cells assessed as inhibition of cell viability measured for 6 to 7 days by cell titer glo assay; format: functional, cell-based; method in brief: as §2
[28] = system: MDA-MB-453; assay: Antiproliferative activity against human MDA-MB-453 cells assessed as inhibition of cell viability measured for 6 to 7 days by cell titer glo assay; format: functional, cell-based; method in brief: as §1
[29] = system: MX1; assay: Antiproliferative activity against human MX1 cells assessed as inhibition of cell viability measured for 6 to 7 days by cell titer glo assay; format: functional, cell-based; method in brief: as §1
[30] = system: CCRF-HSB-2; assay: Antiproliferative activity against human HSB-2 cells assessed as inhibition of cell viability measured for 6 to 7 days by cell titer glo assay; format: functional, cell-based; method in brief: as §1
[31] = system: CESS; assay: Antiproliferative activity against human CESS cells assessed as inhibition of cell viability measured for 6 to 7 days by cell titer glo assay; format: functional, cell-based; method in brief: as §3
[32] = system: MV-4-11 (human); assay: Antitumor activity in human MV-4-11 cells xenografted in NOD-SCID mouse assessed as median survival time at 10 mg/kg, ip administered once daily for 5 consecutive days with 2 days off scheduled for 3 cycles measured upto 120 days; conditions: time <= 120 day
[33] = system: CCRF-CEM; assay: Antiproliferative activity against human CCRF-CEM cells assessed as inhibition of cell viability measured for 6 to 7 days by cell titer glo assay; format: functional, cell-based; method in brief: as §3
[34] = system: MC116; assay: Antiproliferative activity against human MC116 cells assessed as inhibition of cell viability measured for 6 to 7 days by cell titer glo assay; format: functional, cell-based; method in brief: as §1

Structure (SMILES): CCn1cc(-c2ccnc3[nH]c(-c4cccc(CN(C)C)c4)cc23)c(-c2ccc(NC(=O)N(C)C)cc2)n1 [GSK-1070916]
- EC50 [1]: 4 nM
- EC50 [2]: 8 nM
- EC50 [3]: 7 nM
- EC50 [4]: 7 nM
- EC50 [5]: 7 nM
- MST [6]: 44 days
- EC50 [7]: 787 nM
- Activity [8]: Non-Toxic
- EC50 [9]: 2 nM
- EC50 [10]: 7 nM
- EC50 [11]: 6 nM
- EC50 [12]: 2 nM
- EC50 [13]: 7 nM
- EC50 [14]: 3 nM
- Activity [15]: < 15%
- EC50 [16]: 4 nM
- EC50 [17]: 15 nM
- EC50 [18]: 2 nM
- EC50 [19]: 21 nM
- EC50 [20]: 4 nM
- EC50 [21]: 10 nM
- EC50 [22]: 7 nM
- EC50 [23]: 4 nM
- EC50 [24]: 11 nM
- EC50 [25]: 96 nM
- Activity [26]: inactive
- EC50 [27]: 11 nM
- EC50 [28]: 6 nM
- EC50 [29]: 8 nM
- EC50 [30]: 3 nM
- EC50 [31]: 5 nM
- MST [32]: 70 days
- EC50 [33]: 7 nM
- EC50 [34]: 8 nM
